Here are results for 11 compounds from ChEMBL document CHEMBL3124751, “The versatile nature of the 6-aminoquinolone scaffold: identification of submicromolar hepatitis C virus NS5B inhibitors” (J Med Chem, 2014).

Data set [1] relates to Hepatitis C virus. Kind of data set: Antiviral activity against Hepatitis C virus genotype 1b I389luc-ubi-neo/NS3-3'/5.1 replicon in Huh 5-2 cells assessed as inhibition of replicon replication after 72 hrs by replicon system assay. As to conditions: Huh-5-2, 72 h. The class given is functional, organism-based, Hepacivirus hominis. A digest of the protocol:
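Huh 5-2 replicon cells seeded at 6 500 cells/well one day before compound in DMEM with 10% FCS, 1% non-essential amino acids, 1% penicillin/streptomycin, no Geneticin. Four-step 1-to-5 or eight-step 1-to-2 dilutions, 72 h at 37 °C, 5% CO₂. Luciferase luminescence read after lysis, as % of untreated controls. EC50/EC90 from dose-response curves, means of at least three independent experiments.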
On the technique in general: A replicon is a self-replicating genome or part of one, used to study replication in cells.

Data set [2] is described as follows: Cytostatic activity against human Huh5-2 cells assessed as cell viability after 72 hrs by MTS assay. The class given is cell-based. To be noted: huh-5-2, 72 h. A digest of the protocol:
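Huh 5-2 cells carry genotype 1b I389luc-ubineo/NS3-3'/5.1 replicon, maintained with 2% Geneticin. Seeded at 6 500 cells/well in Geneticin-free assay medium, overnight. Four-step 1:5 dilution screen or eight-step 1:2 series, 72 h at 37 °C. 5% MTS for 1.5 h, absorbance at 498 nm as % of untreated. CC50 from dose-response, mean of ≥3 independent experiments.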

Data set [3] in a line: Inhibition of Hepatitis C virus genotype 1b HC-J4 recombinant N-terminal histidine tagged truncated NS5B polymerase lacking C-terminal 21 amino acids assessed as standard-primer dependent elongation reaction using poly rA/U12 as template after 1 hr by liquid scintillation counting analysis. Also noted: species or system Hepatitis C virus isolate HC-J4. A digest of the protocol: (§1)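 Construct is His-tagged HC-J4 NS5B CΔ21, Ni-NTA purified. Poly rA/U12 primer-dependent elongation run 1 h at 30 °C, then stopped with chilled 5% TCA/0.5 mM pyrophosphate. Products collected on GF-B filters and counted by scintillation. Activity expressed relative to DMSO control. Screen at 25 μM. IC50 from 8–12 concentrations in duplicate, two independent experiments, by nonlinear regression.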

The subject of data set [4] is Hepatitis C virus isolate HC-J4. Kind of data set: Inhibition of Hepatitis C virus genotype 1b HC-J4 recombinant N-terminal histidine tagged truncated NS5B polymerase lacking C-terminal 21 amino acids assessed as standard-primer dependent elongation reaction using poly rA/U12 as template at 25 uM after 1 hr by liquid scintillation counting analysis. A digest of the protocol:
as §1

Data set [5] deals with Hepatitis C virus. Put plainly: Antiviral activity against Hepatitis C virus genotype 1b I389luc-ubi-neo/NS3-3'/5.1 replicon in Huh 9-13 cells assessed as reduction in replicon RNA level after 72 hrs by RT-PCR analysis. The class given is functional, organism-based, Hepacivirus hominis.
Data set [6] in a line: Selectivity index, ratio of CC50 for human Huh5-2 cells to EC50 for Hepatitis C virus genotype 1b I389luc-ubi-neo/NS3-3'/5.1 replicon in Huh 5-2 cells. The class given is toxicity, cell-based. To be noted: read-out: Ratio CC50/EC50. A digest of the protocol:
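Huh 5-2 replicon cells seeded at 6,500/well, overnight at 37 °C; compound dilution series (four-step 1:5 screen, eight-step 1:2 dose-response), 72 h. Antiviral: luciferase luminescence versus untreated controls. Parallel anti-metabolic: 5% MTS 1.5 h, absorbance 498 nm. EC50, CC50 from dose-response curves, means of at least three independent experiments; SI = CC50/EC50.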

A short description of data set [7]: Selectivity index, ratio of CC50 for human Huh-9-13 cells to EC50 for Hepatitis C virus genotype 1b I389luc-ubi-neo/NS3-3'/5.1 replicon in Huh-9-13 cells. To be noted: read-out: Ratio CC50/EC50. Format: toxicity, cell-based. A digest of the protocol:
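Huh 9-13 replicon cells, setup and 72 h compound exposure as for Huh 5-2; CC50 by MTS in parallel. Antiviral readout: replicon RNA by one-step RT-qPCR of cell-to-cDNA lysates (300 nM each primer, 60 nM probe; 40 cycles), expressed as percentage of untreated controls to give EC50; SI = CC50/EC50.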

A short description of data set [8]: Cytotoxicity against human Huh-9-13 cells assessed as alteration in cell morphology by microscopic analysis. Format: cell-based.
Data set [9] is described as follows: Cytostatic activity against human Huh-9-13 cells assessed as cell viability after 72 hrs by MTS assay. The class given is cell-based. A digest of the protocol:
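Huh 9–13 subgenomic replicon cells seeded at 6 500 cells/well in DMEM with 10% FCS, 1% non-essential amino acids, 1% penicillin/streptomycin, then incubated overnight. Compound dilution series given, 72 h at 37 °C, 5% CO₂. Medium replaced with 5% MTS in phenol red-free medium for 1.5 h. Absorbance read at 498 nm as % of untreated. CC50 taken from dose-response, mean of ≥3 independent experiments.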
For orientation: Formazan colour is commonly taken as a measure of viable cells.

Data set [10] is described as follows: Binding affinity to Hepatitis C virus truncated NS5B polymerase lacking C-terminal 21 amino acids after 5 mins by fluorescence quenching assay. Also noted: species or system Hepacivirus hominis. Summed up: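 NS5B CΔ21 at 1 μM final in 50 mM Tris-HCl pH 7.8, 50 mM NaCl, 10% glycerol, 10% DMSO, 0.5 mM MnCl2. Serially diluted compound or DMSO, 5 min at room temperature. Intrinsic fluorescence excitation 280 nm, emission 330 nm; buffer-plus-compound background subtracted. KD fitted to ΔF/ΔFmax = [compound]total/(KD + [compound]total).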

Data set [11] is described as follows: Binding affinity to Hepatitis C virus isolate Con1 C-terminal hexahistidine fusion-tagged NS5B polymerase ectodomain by surface plasmon resonance assay. A digest of the protocol: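 Con1 NS5B ectodomain (C-terminal His6) amine-coupled to CM5 chip at 4–5 kRU from 10 mM MES pH 6.0. Running buffer TBS-P (20 mM Tris pH 7.4, 130 mM NaCl, 0.05% Tween20, 5% DMSO). Compound injected 60 s at 30 μL/min, two-fold series 6–200 μM. Reference/blank subtraction, solvent correction; KD from global 1:1 Langmuir fit.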

Each structure is given as a SMILES string. Where only a bound is given, the exact number is not on record here.

On to `Cc1ccc(COC(=O)c2cn(Cc3ccc(C(F)(F)F)cc3F)c3cc(Cl)c(N)cc3c2=O)cc1`, for which, in the data set with Hepatitis C virus [1], the EC50 (in general, the concentration that produces a half-maximal response) was 72.3 µM and the EC90 – broadly, the concentration needed for an effect of 90% – was above 192 µM. Also, the CC50 – broadly, the concentration giving 50% cytotoxicity – in [2] was above 192 µM. Besides, in data set [3], the IC50 – broadly, the concentration at which inhibition is half-maximal – worked out at 0.154 µM. In addition, in data set [4], the inhibition (in general, the percentage by which the read-out fell short of the control) is above 50%.
Consider `Nc1cc2c(=O)c(C(=O)O)cn(Cc3ccc(Cl)cc3)c2cc1N1CCN(c2ccccn2)CC1`, for which, in the data set with Hepatitis C virus [1], the EC50 stood at 7.3 µM. For the same compound, in [2], the CC50 was above 204 µM. The IC50 in data set [3] worked out at 23.7 µM.
For the compound `Nc1cc2c(=O)c(C(=O)OCc3ccc(Cl)cc3)cn(Cc3ccc(Cl)cc3)c2cc1N1CCN(c2nc3ccccc3s2)CC1`, in the data set with Hepatitis C virus [1], the EC50 is 8.6 µM. The CC50 in [2] was above 169 µM. Also, the IC50 in [3] is 0.138 µM. Moreover, in data set [4], the inhibition was above 50%.
On to `Nc1cc2c(=O)c(C(=O)OCc3ccc(Cl)cc3)cn(Cc3ccc(Cl)cc3)c2cc1N1CCN(c2ccccn2)CC1`, for which the figures for the EC50 in the data set on Hepatitis C virus [1] and in the data set on Hepatitis C virus [5] were 2.2 µM and 3.03 µM, respectively. Moreover, the EC90 in the data set with Hepatitis C virus [1] turned out to be 13.5 µM. The figures for the CC50 in data set [2] and in [9] were above 244 µM and above 163 µM, respectively. The selectivity ratio in data set [6] is above 111; in [7] it was above 54. The IC50 in [3] was determined as 0.069 µM. Besides, the inhibition in data set [4] is above 50%. In addition, in [8], the Activity result is “Toxic”.
For the compound `Nc1cc2c(=O)c(C(=O)OCc3ccc(Cl)cc3)cn(Cc3ccc(Cl)cc3)c2cc1Cl`, in the data set with Hepatitis C virus [1], the EC50 was above 200 µM and the EC90 is above 200 µM. In data set [2], the CC50 is above 200 µM.
Consider `COc1cc2c(=O)c(C(=O)OCc3ccc(C)cc3)cn(Cc3ccc(C(F)(F)F)cc3F)c2cc1OC`, for which, in the data set on Hepatitis C virus [1], the EC50 amounted to 2.02 µM and the EC90 amounted to 4.7 µM. Moreover, the CC50 in [2] was found to be 42.3 µM. In [6], the selectivity ratio is 21. Moreover, the IC50 in data set [3] amounted to 0.211 µM.
On to `Cc1ccccc1COC(=O)c1cn(Cc2ccc(C(F)(F)F)cc2F)c2cc(Cl)c(N)cc2c1=O`, for which, in the data set on Hepatitis C virus [1], the EC50 is 1.5 µM. In addition, the CC50 in [2] stood at 10.5 µM. For the same compound, the selectivity ratio in [6] was 6.8. Further, the half-inhibitory concentration (IC50) in data set [3] came out at 1.41 µM. Also, the inhibition in data set [4] is above 50%.
Turning to `CCOC(=O)c1cn(Cc2ccc(Cl)cc2)c2cc(N3CCN(c4ccccn4)CC3)c(N)cc2c1=O`, in the data set with Hepatitis C virus [1], the 50% effective concentration (EC50) was 31.3 µM. For the same compound, the CC50 in data set [2] is above 193 µM. Also, the selectivity ratio in data set [6] was above 6.2. For the same compound, in data set [3], the half-maximal inhibitory concentration (IC50) was determined as 3.06 µM.
Regarding `Nc1cc2c(=O)c(C(=O)OCc3ccc(Cl)cc3)cn(Cc3ccc(Cl)cc3)c2cc1N1CCNCC1`, the EC50 in the data set on Hepatitis C virus [1] is 1.7 µM. For the same compound, in [2], the CC50 turned out to be 3.7 µM. The selectivity ratio in data set [6] turned out to be 2.3. For the same compound, the IC50 in [3] is 0.067 µM. Further, the inhibition in [4] was above 50%.
Regarding `Nc1cc2c(=O)c(C(=O)OCc3ccc(Cl)cc3)cn(Cc3ccc(Cl)cc3)c2cc1N1CCN(c2cccc(C(F)(F)F)c2)CC1`, in the data set with Hepatitis C virus [1], the EC50 turned out to be 23.8 µM and the EC90 came out at 94.6 µM. The CC50 in data set [2] was above 147 µM. Besides, in [3], the half-inhibitory concentration (IC50) was determined as 6.13 µM. The inhibition in data set [4] was above 50%.
Take `CN1CCN(c2cc3c(cc2N)c(=O)c(C(=O)OCc2ccc(Cl)cc2)cn3Cc2ccc(Cl)cc2)CC1`: the EC50 in the data set on Hepatitis C virus [1] worked out at 2.7 µM. In addition, the equilibrium dissociation constant (Kd) (usually a measure of binding affinity in units of concentration) is 1.2 µM in data set [10] and 14 µM in data set [11]. The CC50 in [2] worked out at 2.8 µM. For the same compound, in data set [6], the selectivity ratio was found to be 1.2. Further, the 50% inhibitory concentration (IC50) in data set [3] amounted to 0.04 µM. In addition, the inhibition in data set [4] is above 50%.
